Data set [1] has as its system Candida albicans. The experiment in a line: Effect on cell morphology in antibiotic resistant Candida albicans clinical isolate 08030809 assessed as intracellular inclusions at MIC to 2.5 times MIC after 30 mins by scanning electron microscopy. In kind it is functional, organism-based. The procedure, abridged: (§1)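 Exponential-phase C. albicans 08030809 was washed in PBS and resuspended in Sabouraud medium. Cells were treated 30 min at 37°C alongside a vehicle control. They were then fixed in 2.5% glutaraldehyde (4°C, 2 h) and 1% osmium tetroxide, dehydrated through graded ethanol, freeze-dried from tert-butanol, gold-coated and imaged by SEM. Images are typical of three experiments.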

Data set [2] concerns Candida albicans. Briefly: Antimicrobial activity against antibiotic resistant Candida albicans clinical isolate 08032821 compound treated in NaCl solution measured after 36 hrs by disc diffusion method. In kind it is functional. To be noted: isolate 08032821, 36 h. An outline of the steps:
(§2)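 Salt-tolerance test: peptide at 2 mg/mL was prepared in sterile ddH2O, in 150 mM NaCl, or in PBS (150 mM NaCl, 2.7 mM KCl, 1.5 mM KH2PO4, 8 mM K2HPO4, pH 7.2). Anti-C. albicans activity was then assessed by inhibition zone on Sabouraud medium with 0.7% agar.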
For orientation: A growth-free zone around the sample is the usual read-out of agar diffusion tests.

Data set [3] deals with Candida albicans. Briefly: Antimicrobial activity against antibiotic resistant Candida albicans clinical isolate 08032821 compound treated in double distilled water measured after 36 hrs by disc diffusion method. In kind it is functional. To be noted: isolate 08032821, 36 h. The procedure, abridged:
as §2

In another data set the test system is HEK293. Briefly: Cytotoxicity against HEK293 cells assessed as cell viability at 0.39 to 100 ug/ml after 24 hrs by MTT assay. Conditions: human, hek293, 24 h. In kind it is cell-based. The procedure, abridged:
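HEK293 seeded at 1 × 10^5 cells/mL in DMEM with 10% fetal calf serum and penicillin-streptomycin, 37 °C, 5% CO2. Cells exposed to sample for 24 h, then given MTT (5 mg/mL); formazan dissolved in DMSO and read at 570 nm. Done in triplicate.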
A general note: Tetrazolium assays rely on reduction of a dye to a coloured formazan, in cell work by metabolically active cells.

Data set [4] has as its system Candida albicans. The experiment in a line: Antimicrobial activity against antibiotic resistant Candida albicans clinical isolate 08030809 assessed as clone count at MIC after 1 min by colony counting assay (reference value: 62 +/- 7 CFU). The class given is functional.
Data set [5] relates to Candida albicans. Briefly: Antimicrobial activity against Candida albicans ATCC 2002 assessed as inhibition of yeast growth after 16 hrs by broth dilution method. The class given is functional. To be noted: ATCC 2002, 16 h. The procedure, abridged: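 Broth microdilution in Sabouraud liquid medium. Samples are stocks in 0.9% NaCl, 10 µL added to 90 µL broth plus 100 µL of 2 × 10^5 CFU/mL yeast suspension. Incubated 16 h at 28°C, growth read by A600. MIC is the lowest concentration completely inhibiting growth; mean of three independent experiments.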
(In general: In broth dilution the organism is exposed to a series of concentrations in liquid medium.)

Data set [6] relates to Candida albicans. Briefly: Antimicrobial activity against antibiotic resistant Candida albicans clinical isolate 08030809 assessed as clone count at 5 times MIC after 3 hrs by colony counting assay (reference value: 3687 +/- 543 CFU). The class given is functional.
For data set [7], the system named is Candida albicans. Briefly: Antimicrobial activity against antibiotic resistant Candida albicans clinical isolate 08030809 assessed as clone count at 5 times MIC after 6 hrs by colony counting assay (reference value: 14536 +/- 2467 CFU). The class given is functional.
The subject of data set [8] is Candida albicans. The experiment in a line: Antimicrobial activity against antibiotic resistant Candida albicans clinical isolate 08030809 assessed as clone count at 5 times MIC after 24 hrs by colony counting assay (Rvb > 10^5 CFU). In kind it is functional.
In data set [9] the test system is Candida albicans. Briefly: Antimicrobial activity against antibiotic resistant Candida albicans clinical isolate 08030809 assessed as clone count at 10 times MIC after 3 hrs by colony counting assay (reference value: 3687 +/- 543 CFU). The class given is functional.
Data set [10] deals with Candida albicans. Briefly: Antimicrobial activity against antibiotic resistant Candida albicans clinical isolate 08030809 assessed as clone count at MIC after 30 mins by colony counting assay (reference value: 156 +/- 16 CFU). The class given is functional.
Data set [11] concerns Mus musculus. Briefly: Antiinflammatory activity in antibiotic resistant Candida albicans clinical isolate 08030809 induced mouse vaginitis model assessed as reduction in IL-6 secretion in vaginal tissue administered as intravaginal instillation measured on day 10 by ELISA. The class given is functional, organism-based. Conditions: Vagina. An outline of the steps: (§3)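 Same estradiol-primed mouse model, infected intravaginally with C. albicans 08030809 and treated by intravaginal instillation (20 µL/mouse). Vaginal canals excised on day 10 of treatment and homogenised in 0.9% NaCl. Supernatant taken after 2,000 g for 15 min. TNF-α, IL-6, IL-1β and IL-10 measured by ELISA. Mean ± SE of three independent experiments; unpaired t-test versus vehicle.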

Data set [12] deals with Mus musculus. The experiment in a line: Antiinflammatory activity in antibiotic resistant Candida albicans clinical isolate 08030809 induced mouse vaginitis model assessed as reduction in microabscess number in vaginal tissue at 50 ug administered as intravaginal instillation measured after 16 days by hematoxylin-eosin staining based microscopic method. In kind it is functional, organism-based. To be noted: Vagina. An outline of the steps:
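Mice given weekly subcutaneous estradiol valerate (0.5 mg in 0.1 mL vegetable oil) 72 h before infection. Infected intravaginally with 20 µL of 10^7 CFU/mL C. albicans 08030809. Intravaginal instillation of 20 µL daily for 16 days. Vaginal canals excised after lavage, formalin-fixed, paraffin-embedded, HE-stained. Microabscesses counted per high-power field over 6 fields per section, three independent experiments.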

In data set [13] the test system is Mus musculus. Briefly: Antiinflammatory activity in antibiotic resistant Candida albicans clinical isolate 08030809 induced mouse vaginitis model assessed as reduction in IL-6 secretion in vaginal tissue at 20 ug administered as intravaginal instillation measured on day 10 by ELISA. In kind it is functional, Vagina. An outline of the steps: as §3
Data set [14] has as its system Mus musculus. Briefly: Antiinflammatory activity in antibiotic resistant Candida albicans clinical isolate 08030809 induced mouse vaginitis model assessed as reduction in IL-1beta secretion in vaginal tissue at 20 ug administered as intravaginal instillation measured on day 10 by ELISA. The class given is functional, Vagina. An outline of the steps:
as §3

For data set [15], the system named is Mus musculus. Briefly: Antiinflammatory activity in antibiotic resistant Candida albicans clinical isolate 08030809 induced mouse vaginitis model assessed as reduction in IL-10 secretion in vaginal tissue at 20 ug administered as intravaginal instillation measured on day 10 by ELISA. In kind it is functional, Vagina. An outline of the steps:
as §3

Data set [16] deals with Mus musculus. Briefly: Antiinflammatory activity in antibiotic resistant Candida albicans clinical isolate 08030809 induced mouse vaginitis model assessed as reduction in IL-10 secretion in vaginal tissue at 50 ug administered as intravaginal instillation measured on day 10 by ELISA. In kind it is functional, Vagina. An outline of the steps: as §3
For data set [17], the system named is Mus musculus. The experiment in a line: Antiinflammatory activity in antibiotic resistant Candida albicans clinical isolate 08030809 induced mouse vaginitis model assessed as reduction in TNF-alpha secretion in vaginal tissue administered as intravaginal instillation measured on day 10 by ELISA. Conditions: Vagina. In kind it is functional, organism-based. The procedure, abridged: as §3

In data set [18] the test system is Candida albicans. Briefly: Antimicrobial activity against antibiotic resistant Candida albicans clinical isolate 08030809 in mouse vaginitis model assessed as decrease in colony count in lavage liquid of vagina at 50 ug administered as intravaginal instillation measured on day 11. In kind it is functional.
Data set [19] has as its system Candida albicans. The experiment in a line: Antimicrobial activity against antibiotic resistant Candida albicans clinical isolate 08030809 in mouse vaginitis model assessed as decrease in colony count in lavage liquid of vagina at 50 ug measured on day 1. The class given is functional.
The test system of data set [20] is Candida albicans. The experiment in a line: Effect on cell morphology in antibiotic resistant Candida albicans clinical isolate 08030809 assessed as cell swelling at MIC to 2.5 times MIC after 30 mins by scanning electron microscopy. In kind it is functional, organism-based. An outline of the steps:
as §1

Data set [21] concerns Candida albicans. The experiment in a line: Effect on cell morphology in antibiotic resistant Candida albicans clinical isolate 08030809 assessed as cell membrane perforation at MIC to 2.5 times MIC after 30 mins by scanning electron microscopy. In kind it is functional, organism-based. The procedure, abridged:
as §1

From ChEMBL document CHEMBL3779860, “A Designed Tryptophan- and Lysine/Arginine-Rich Antimicrobial Peptide with Therapeutic Potential for Clinical Antibiotic-Resistant Candida albicans Vaginitis” (J Med Chem, 2016) come the findings set out here.

As a reminder, the MIC is the lowest concentration that inhibits growth of the organism.

Calls of active or inactive are those of the source. No cut-off for these calls is given here.

As for H-VKRWKKWRWKWKKWV-NH2, the result with Candida albicans [1], with Mus musculus [12], with Candida albicans [20] and with Candida albicans [21] was Active. Further, the results for the MIC in the data set with Candida albicans [2], with Candida albicans [3] and in the data set with Candida albicans [5] were 2.65 µg/mL, 2.65 µg/mL and 0.59 µg/mL, respectively. Also, the Activity entry is “Non-toxic” in the data set with HEK293; 18 CFU with Candida albicans [4]; 0 CFU in the data set with Candida albicans [6]; 0 CFU in the data set with Candida albicans [7]; 0 CFU with Candida albicans [8]; 0 CFU in the data set with Candida albicans [9]. For the same substance, the Activity in the data set with Candida albicans [10] was 0 CFU; in the data set with Mus musculus [11], “Dose-dependent effect”; in the data set on Mus musculus [17] it was “Dose-dependent effect”. The “inhibition (INH)” value was 46% with Mus musculus [13]; 44% in the data set on Mus musculus [14]; 39% with Mus musculus [15]; 45% in the data set with Mus musculus [16]; 66% with Candida albicans [18]; 28% in the data set on Candida albicans [19].
